Results on 89 compounds are retold here after PubChem BioAssay AID1800 (The Scripps Research Institute Molecular Screening Center, 2009).

The structures appear in SMILES notation. About 1,600 (0.55%) of roughly 290,000 compounds were called active. The sample holds actives, similar compounds and a random draw of the others, so the mix is not that of the screen. Values without a mark were called inactive.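 The calls were made as follows: active = inhibition above the mean of all tested compounds plus 3 SD, set per campaign (cut at about 35% in these data); inactive = the rest.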

This experiment relates to Hepatitis C virus NS3 helicase. Put plainly: inhibitors of HCV NS3 helicase, primary screen, biochemical, Cy5 molecular beacon fluorescence (AID 1800).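 Also: 0% = DMSO wells and 100% = thioflavine S control wells.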 Conditions: NS3 helicase DNA unwinding, at 10.9 µM, stronger effect = higher value. In short, it runs like this: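 Assay system: hepatitis C virus NS3 helicase domain fragment enzyme. Also added: annealed dual-labelled DNA beacon duplex, ATP-started. Timing: 1 h reaction at 25 °C, ATP-initiated. Technique: Cy5 fluorescence at 0 and 60 min, beacon hairpin quenching. Evaluation: % inhibition of unwinding. Replication: one well per compound.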
The term inhibition denotes the relative decrease from the control value, in per cent. Turning to `CN1CCN(/N=C/c2ccc(-c3ccc([N+](=O)[O-])cc3)o2)CC1`, the inhibition is -1.77%.
On to `CCNC(=O)CC1C(=O)N(c2ccc(OC)cc2)C(=O)N1CCOC` (centres undefined), for which the inhibition is 1.88%.
As for `Cc1cccc(OCC(=O)NCCCNC(=O)c2ccccn2)c1`, the figure is 4.84%; as for `O=C(N/N=C/c1ccco1)c1ccc(C(=O)N/N=C/c2ccco2)o1`, -3.79%; as for `CC(C)c1ccc(Nc2nnc(SCC(=O)c3nnc(-c4ccccc4)o3)s2)cc1`, 42.3% (active).
For the compound `COc1ccc(C2=NN(C(C)=O)C(c3ccccc3)C2)cc1` (centres undefined), the inhibition is -3.52%.
Take `CCOCCCN(C)C1CCN(C(=O)c2oc3ccccc3c2NC(=O)COc2cccc(C)c2)CC1`: the inhibition was -20.2%.
As for `O=C(c1ccc(F)cc1)n1c(=S)nc2ccccn21`, the inhibition was 12%.
As for `COc1ccc(S(=O)(=O)N2CCSCC2)cc1`, the figure is 9.62%.
As for `CN(C)c1ccnc2sc3c(=O)n(-c4ccc(Cl)cc4)cnc3c12`, the inhibition is 3.7%.
With `COc1ccc(NC(=S)N2CCC(NC(=O)c3cccc(F)c3)CC2)cc1`, the inhibition was 5.28%.
On to `Cc1ccc(-c2ccnc3[nH]n(-c4ccccc4)c(=O)c23)cc1`, for which the inhibition was 15.7%.
As for `CN(Cc1ccc(F)cc1)C(=O)COc1ccc2ccccc2c1`, the figure is -17.8%; as for `COc1ccc(Cn2c(-c3ccc(Cl)cc3)c[n+]3ccccc23)cc1`, -35.9%.
As for `CC(=O)c1ccccc1OCc1ccc(C(=O)c2ccccc2)cc1`, the figure is -8.3%; as for `Cc1ccc(C(=O)COC(=O)CCN2C(=O)C3C4CCC(C4)C3C2=O)cc1C` (centres undefined), 19.3%.
Consider `Cc1ccc(OCC(=O)Nc2ccccc2Sc2ccc(Cl)cc2)c([N+](=O)[O-])n1`, for which the inhibition was -5.04%.
Turning to `Cc1cc(C)c2nc(-c3ccco3)cc(C(=O)O)c2c1`, the inhibition is 37.2% (active).
In the case of `COc1cccc(NCCC(=O)c2cccc([N+](=O)[O-])c2)c1`, the inhibition is 2.63%.
As for `COc1cc(C(=O)Nc2oc(-c3ccccc3)c(-c3ccccc3)c2C#N)cc(OC)c1OC`, the figure is -0.57%; as for `COc1cc(C2C(C(=O)c3ccco3)=C(O)C(=O)N2c2cc(C)on2)ccc1OCc1ccccc1` (centres undefined), 43.6% (active).
Take `CCSc1nc2sc3c(c2c(=O)n1-c1ccc(C)cc1)CCN(C)C3`: the inhibition is -28.2%.
For the compound `COC(=O)c1ccc(/C=C2/C(=O)Oc3ccccc32)cc1`, the inhibition is 4.46%.
Consider `CCOC(=O)C1Sc2[nH]c(=O)sc2C(c2ccc(Cl)cc2)C1C(=O)OCC` (centres undefined), for which the inhibition is 17.4%.
In the case of `Cc1ccc(S(=O)(=O)N/N=C\c2cc3c(cc2[N+](=O)[O-])OCO3)cc1`, the inhibition was 54.2% (active).
As for `CCOc1ccc2sc(NS(=O)(=O)c3ccc(N)cc3)nc2c1`, the figure is -15.8%.
On to `CC(C)c1ccc(C2C(C(=O)c3ccco3)=C(O)C(=O)N2CC2CCCO2)cc1` (centres undefined), for which the inhibition is 55.9% (active).
Turning to `COc1cccc(CNC(=O)c2nnn(CC(=O)Nc3cc(C)ccc3C)c2N)c1`, the inhibition was 8.19%.
Turning to `Cc1ccc(C(=O)/C=C/Nc2ccc(S(=O)(=O)Nc3onc(C)c3C)cc2)cc1`, the inhibition was 23.3%.
For `CC(=O)N1c2ccc(S(=O)(=O)N3CCCC(C(=O)Nc4ccc(C)cc4C)C3)cc2CC1C` (centres undefined), the inhibition was -18.4%.
For `CC(=O)Nc1ccc(Nc2c3ccccc3nc3ccccc23)cc1`, the inhibition was 38.4% (active).
For the compound `COc1cc(CNC2CCCC2)c(Br)cc1OCc1ccccc1`, the inhibition was -30.4%.
Consider `CC(=O)Nc1ccc(C(=O)N(C2=NC(C)CS2)c2ccc(Cl)cc2)cc1` (centres undefined), for which the inhibition was -10.2%.
As to `O=[N+]([O-])c1ccc2c(c1)Nc1nc3ccccc3nc1N2`, the inhibition is 3.43%.
For `COc1cc2ccccc2cc1C(=O)Nc1ccc(N2CCOCC2)cc1`, the inhibition is -2.47%.
In the case of `COc1cc2c(cc1OC)C(c1ccccc1Br)NC(=O)C2` (centres undefined), the inhibition was 1.43%.
Regarding `Cc1cc(C)n(CCC(=O)N2CCN(S(=O)(=O)c3ccc(C)c(C)c3)CC2)n1`, the inhibition is -5.54%.
As for `COc1ccc(C)cc1-n1nnnc1SCC(=O)c1cc(C)n(Cc2ccco2)c1C`, the figure is 52.1% (active); as for `CC1CN(C(=S)Nc2cccc(F)c2)CC(C)O1` (centres undefined), -3.8%.
As for `Cc1cccc(CCNS(=O)(=O)c2ccc(S(=O)(=O)NC3CCCC3)cc2)c1`, the inhibition is -9.33%.
As for `COc1ccc(C)cc1N(CC(=O)N1CCCC1)S(=O)(=O)c1ccccc1`, the inhibition was 21%.
Regarding `O=C(N/N=C/c1ccco1)c1csc2c1CCCC2`, the inhibition is 42.9% (active).
Turning to `O=[N+]([O-])c1cc(Cl)cc(/C=N/NC(=S)Nc2cc(S(=O)(=O)N3CCOCC3)ccc2Cl)c1O`, the inhibition was 40.4% (active).
As for `O=C(Nc1ccccc1C(=O)N1CCCCC1)c1ccco1`, the figure is 5.37%; as for `O=c1c(-c2cccc(Cl)c2)c[nH]n1-c1ccccc1`, 4.7%.
On to `Cc1ccc(S(=O)(=O)N2CCN(C)CC2)cc1C(=O)NC1CCCCC1`, for which the inhibition is 0.44%.
As for `O=C(NNc1ccccn1)c1ccc(Cl)nc1`, the figure is -0.49%; as for `Cc1cc(O)c(C(=O)/C=C/c2c(F)c(F)c(F)c(F)c2F)c(=O)o1`, 53.7% (active); as for `CCOc1ccc(CN2CCN(Cc3c[nH]c4ccccc34)CC2)cc1`, -65.4%.
Regarding `Cc1ccc(N=Cc2c(O)cc(C)oc2=O)c(C)c1`, the inhibition is -4.71%.
For the compound `Cc1ccc2nc3c(cc(C(=O)NCCc4ccccc4)c(=N)n3CC3CCCO3)c(=O)n2c1` (centres undefined), the inhibition is -6.17%.
With `CS(=O)(=O)N1CCN(CC(=O)NC2CCCC2)CC1`, the inhibition was 2.51%.
On to `CN(c1ccccc1)c1ccc(/C=c2\s/c(=C(/C#N)C(=O)C(C)(C)C)n(Cc3ccco3)c2=O)cc1`, for which the inhibition is 37% (active).
For the compound `c1ccc(CSc2nnc(-c3ccco3)c(-c3ccco3)n2)cc1`, the inhibition is 38.3% (active).
As for `O=C(CN1CCN(CC(=O)Nc2ccc3c(c2)OCO3)CC1)Nc1ccc(F)cc1`, the figure is 2%.
With `Cc1ccc(C(c2nnnn2CS(=O)(=O)c2ccc(C)cc2)N2CCC(C)CC2)cc1` (centres undefined), the inhibition is -6.3%.
Consider `O=C(Cc1ccccc1)NC(=S)Nc1ccc(N2CCCCC2)cc1`, for which the inhibition was -1.95%.
Take `CCN(CCCNC(=O)c1ccc2c(c1)NC(=O)CN2C)c1cccc(C)c1`: the inhibition was 2.74%.
As for `Cc1ccc(Nc2ncnc3c2cnn3C)c(C)c1`, the figure is 5.11%; as for `COc1cc(/C=C2/C(=O)NN(c3ccc(F)cc3)C2=O)cc([N+](=O)[O-])c1O`, 15.7%; as for `Cc1cc([N+](=O)[O-])c(-c2ccc(/C=N/n3cnnc3)o2)cc1Cl`, 12.9%.
Consider `CCc1nnc(NC(=O)/C=C/c2ccc(C)o2)s1`, for which the inhibition was 8.82%.
As for `CCOC(=O)c1ccccc1N1C(=O)C2Sc3[nH]c(=O)sc3C(/C=C/c3ccccc3)C2C1=O` (centres undefined), the figure is 37.9% (active).
On to `C=CCOc1ccc(/C=C2/C(=O)ON=C2C)cc1OCC`, for which the inhibition is 16.9%.
Regarding `Cc1ccc(C(CC(=O)O)Nc2nc(N3CCCCC3)nc(N3CCCCC3)n2)cc1` (centres undefined), the inhibition was 46.7% (active).
As to `Cc1cccc(NC(=O)c2sc3nc4c(c(-c5ccco5)c3c2N)CCC4)c1`, the inhibition was 93% (active).
In the case of `Cc1cc(N2C(=O)C(=O)/C(=C(/O)c3ccc(Cl)cc3)C2c2cccc(Br)c2)no1` (centres undefined), the inhibition is 24.4%.
`CCCCn1c(O)c(N=NC(=O)Cn2c(C(F)(F)F)nc3ccccc32)c2ccccc21`: the inhibition was 0.68%.
For the compound `O=c1cc(O)c(-c2cccc(C(F)(F)F)c2)c(Cl)[nH]1`, the inhibition was 13.8%.
Regarding `COc1ccccc1-n1c(SCC(=O)O)nc2sc3c(c2c1=O)CCC3`, the inhibition is 5.31%.
As for `O=C(Nc1ccc2nccnc2c1)c1ccco1`, the figure is -0.83%; as for `COc1ccccc1NC(=O)Nc1nnc(Cc2ccc(F)cc2)s1`, -6.22%; as for `COC(=O)c1c(C)[nH]c(C(=O)NCCc2ccc(S(N)(=O)=O)cc2)c1C`, -6.64%.
On to `Cc1ccccc1Nc1nnc(SCC(=O)c2cc3ccccc3o2)s1`, for which the inhibition is 47.4% (active).
For the compound `CCOc1ccc(C(C(=O)NCCOC)N(CCOC)C(=O)CCC(=O)Nc2ccccn2)cc1` (centres undefined), the inhibition was 38.9% (active).
As to `O=C(CCl)NNc1nc(-c2ccccc2)c2cc(Cl)ccc2n1`, the inhibition is 3.47%.
As for `CCn1cc(C(=O)OCC(=O)Nc2cccc(C)c2)c(=O)c2ccc(C)nc21`, the figure is 4.57%; as for `Cc1cccc(NC(=O)c2ccc3c(=O)n(CC4CCCO4)c(=S)[nH]c3c2)c1` (centres undefined), -9.4%; as for `CCOC(=O)C1=C(O)/C(=C/c2ccc(OCC(=O)Nc3ccc(C)cc3)cc2)N=C1C`, 8.39%.
As for `COc1ccc(NC(=O)CN2C(=O)CSc3ccc(S(=O)(=O)N4CCC(C)CC4)cc32)cc1`, the inhibition is -2.68%.
As to `CC(OC(=O)c1ccccc1N1C(=O)C2C3CCC(C3)C2C1=O)C(=O)c1ccccc1` (centres undefined), the inhibition is 1.1%.
`COc1ccc(CC(=O)N/N=C(\C)c2ccccn2)cc1`: the inhibition is 8.79%.
Regarding `CN(CC1CCCO1)S(=O)(=O)c1ccc(C(=O)Nc2ccc([N+](=O)[O-])cc2)cc1` (centres undefined), the inhibition is -4.51%.
As for `CC(C)c1ccc(S(=O)(=O)N2CCN(C(=O)c3ccc(N4CCCC4)c([N+](=O)[O-])c3)CC2)cc1`, the figure is -8.12%; as for `O=C(NCCc1ccccn1)c1nc(Cn2cc([N+](=O)[O-])cn2)no1`, 2.16%; as for `CS(=O)(=O)N1CCc2cc(C(=O)Nc3ccccc3Br)ccc21`, 5.96%.
As for `O=C(CCCN1C(=O)/C(=C\c2ccco2)SC1=S)Nc1cccc2ccccc12`, the inhibition was 40.1% (active).
In the case of `CCC1C/C(=C/c2cccs2)C(=O)/C(=C/c2cccs2)C1` (centres undefined), the inhibition is 44.1% (active).
Turning to `O=C(CCCN1CCc2[nH]c3ccc(F)cc3c2C1)c1ccc(F)cc1`, the inhibition is -45%.
